Activity calls are given as the source filed them. The calls are words filed in the database; no cut-off is given here.
Key:
[1] = Clearance in rat liver microsomes assessed as compound remaining incubated for 1 hr by LC-MS/MS method; format: ADME
Summary of the method: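 Compounds incubated with rat liver microsomes for 1 h; percent parent remaining quantified by LC–MS/MS.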

[2] = biological target: T1, Mitogen-activated protein kinase kinase kinase kinase 4 (Homo sapiens, UniProt O95819); experiment: Inhibition of MAP4K4 (unknown origin) by Z'LYTE assay
[3] = Clearance in mouse liver microsomes assessed as compound remaining incubated for 1 hr by LC-MS/MS method; format: ADME
HUVEC = experiment: Anti-angiogenesis activity in HUVEC assessed as inhibition of cell migration; format: functional, cell-based; settings: Homo sapiens
[4] = Clearance in human liver microsomes assessed as compound remaining incubated for 1 hr by LC-MS/MS method; format: ADME
[5] = Ratio of drug level in brain to plasma in rat administered as cassette dosing; format: ADME, organism-based; settings: read-out: BPR
Summary of the method: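 Brain-to-plasma ratio determined in rats after IV cassette dosing.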

[6] = Efflux ratio in MDCK cells at 10 uM incubated over 60 mins; format: ADME, cell-based, Canis lupus familiaris; settings: dog
Summary of the method: (§1)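 MDCK cells exposed to test compound at 10 μM over 60 min. Apparent permeability (Papp) measured. Efflux ratio derived from apical–basolateral versus basolateral–apical flux rates.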

[7] = Apparent permeability in MDCK cells at 10 uM incubated over 60 mins; format: ADME, cell-based, Canis lupus familiaris; settings: dog; summary of the method: as §1
[8] = Cmax in rat at 1 mg/kg, iv; format: ADME, organism-based; design: dose 1 mg/kg, route intravenous; settings: in vivo
Summary of the method: (§2)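 Single IV bolus of 1 mg/kg given as a solution in 10% EtOH, 30% PEG400, 60% 50 mM citrate, pH 3.0, in mouse, rat or dog. Three animals per group; mean values reported.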

[9] = AUC (infinity) in mouse at 5 mg/kg, po; format: ADME, organism-based; design: dose 5 mg/kg, time infinity, route oral; settings: in vivo
[10] = Clearance in rat at 1 mg/kg, iv; format: ADME, organism-based; settings: in vivo; summary of the method: as §2
[11] = Tmax in rat at 5 mg/kg, po; format: ADME, organism-based; settings: in vivo
Summary of the method: (§3)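 Oral dose of 5 mg/kg given as a suspension in 0.5% (w/v) methylcellulose/0.2% (w/v) Tween 80 in sterile water, in mouse, rat or dog. Three animals per group; means reported. Bioavailability derived against a 1 mg/kg IV bolus.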

Mus musculus [12] = experiment: Anti-angiogenesis activity in neonatal mouse pups assessed as induction of abnormal retinal vascular morphology at 100 mg/kg, ip dosed daily form P1 to P6 days by isolectin -B4 staining
[13] = Oral bioavailability in mouse at 5 mg/kg; format: ADME, organism-based; settings: in vivo; summary of the method: as §3
[14] = Protein binding in rat plasma; format: ADME, cell-free; settings: read-out: PPB (converted)
[15] = Cmax in dog at 1 mg/kg, iv; format: ADME, organism-based, Canis lupus familiaris; design: dose 1 mg/kg, route intravenous; settings: in vivo; summary of the method: as §2
[16] = Tmax in dog at 5 mg/kg, po; format: ADME, organism-based, Canis lupus familiaris; settings: in vivo; summary of the method: as §3
Canis familiaris [17] = experiment: Volume of distribution in dog at 5 mg/kg, po; format: ADME, organism-based, Canis lupus familiaris; settings: in vivo
Canis familiaris [18] = experiment: AUC (infinity) in dog at 5 mg/kg, po; format: ADME, organism-based, Canis lupus familiaris; design: dose 5 mg/kg, time infinity, route oral; settings: in vivo
Mus musculus [19] = experiment: Volume of distribution in mouse at 5 mg/kg, po; format: ADME, organism-based; settings: in vivo
[20] = Clearance in mouse at 1 mg/kg, iv; format: ADME, organism-based; settings: in vivo; summary of the method: as §2
[21] = AUC (infinity) in rat at 5 mg/kg, po; format: ADME, organism-based; design: dose 5 mg/kg, time infinity, route oral; settings: in vivo
[22] = Half life in dog at 1 mg/kg, iv; format: ADME, organism-based, Canis lupus familiaris; settings: in vivo; summary of the method: as §2
[23] = Cmax in dog at 5 mg/kg, po; format: ADME, organism-based, Canis lupus familiaris; design: dose 5 mg/kg, route oral; settings: in vivo; summary of the method: as §3
[24] = Half life in rat at 1 mg/kg, iv; format: ADME, organism-based; settings: in vivo; summary of the method: as §2
[25] = Half life in mouse at 1 mg/kg, iv; format: ADME, organism-based; settings: in vivo; summary of the method: as §2
[26] = Cmax in rat at 5 mg/kg, po; format: ADME, organism-based; design: dose 5 mg/kg, route oral; settings: in vivo; summary of the method: as §3
[27] = Cmax in mouse at 5 mg/kg, po; format: ADME, organism-based; design: dose 5 mg/kg, route oral; settings: in vivo; summary of the method: as §3
Mus musculus [28] = experiment: Drug level in neonatal mouse pups assessed as time duration for sustained drug exposure at 25 and 50 mg/kg, ip; format: ADME, organism-based; settings: in vivo
Summary of the method: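 Neonatal mouse pups given 25 or 50 mg/kg intraperitoneally. Plasma exposure followed over 24 h post-dose.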

Mus musculus [29] = experiment: Anti-angiogenesis activity in neonatal mouse pups assessed as delay in retinal vascular outgrowth dosed intraperitoneally daily form P1 to P5 days by isolectin -B4 staining; format: functional, organism-based
Summary of the method: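 Newborn mice dosed IP daily with vehicle or 100 mg/kg from P1 to P5. Retinas flat-mounted at P6 and stained with isolectin-B4. Avascular area normalized to total retina, one value per retina. Mann–Whitney unpaired test.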

[30] = Oral bioavailability in rat at 5 mg/kg; format: ADME, organism-based; settings: in vivo; summary of the method: as §3
[31] = Tmax in mouse at 5 mg/kg, po; format: ADME, organism-based; settings: in vivo; summary of the method: as §3
Rattus norvegicus = experiment: Volume of distribution in rat at 5 mg/kg, po; format: ADME, organism-based; settings: in vivo
[32] = Cmax in mouse at 1 mg/kg, iv; format: ADME, organism-based; design: dose 1 mg/kg, route intravenous; settings: in vivo; summary of the method: as §2
Brain = experiment: Free drug concentration in mouse brain; format: ADME, tissue-based; settings: in vivo
Summary of the method: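 Unbound drug concentration in brain measured in mice at the 1 h time point of the cross-species PK study.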

Canis familiaris [33] = experiment: Oral bioavailability in dog at 5 mg/kg; format: ADME, organism-based, Canis lupus familiaris; settings: in vivo; summary of the method: as §3
[34] = Protein binding in mouse plasma; format: ADME, cell-free; settings: read-out: PPB (converted)
[35] = biological target: T1, Mitogen-activated protein kinase kinase kinase kinase 4; experiment: Inhibition of MAP4K4 (unknown origin) by LC3K method
Summary of the method: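 Kinase activity read on a Caliper LabChip 3000 platform, with IC50 values derived from that read-out.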

T1 sequence (O95819 whole entry): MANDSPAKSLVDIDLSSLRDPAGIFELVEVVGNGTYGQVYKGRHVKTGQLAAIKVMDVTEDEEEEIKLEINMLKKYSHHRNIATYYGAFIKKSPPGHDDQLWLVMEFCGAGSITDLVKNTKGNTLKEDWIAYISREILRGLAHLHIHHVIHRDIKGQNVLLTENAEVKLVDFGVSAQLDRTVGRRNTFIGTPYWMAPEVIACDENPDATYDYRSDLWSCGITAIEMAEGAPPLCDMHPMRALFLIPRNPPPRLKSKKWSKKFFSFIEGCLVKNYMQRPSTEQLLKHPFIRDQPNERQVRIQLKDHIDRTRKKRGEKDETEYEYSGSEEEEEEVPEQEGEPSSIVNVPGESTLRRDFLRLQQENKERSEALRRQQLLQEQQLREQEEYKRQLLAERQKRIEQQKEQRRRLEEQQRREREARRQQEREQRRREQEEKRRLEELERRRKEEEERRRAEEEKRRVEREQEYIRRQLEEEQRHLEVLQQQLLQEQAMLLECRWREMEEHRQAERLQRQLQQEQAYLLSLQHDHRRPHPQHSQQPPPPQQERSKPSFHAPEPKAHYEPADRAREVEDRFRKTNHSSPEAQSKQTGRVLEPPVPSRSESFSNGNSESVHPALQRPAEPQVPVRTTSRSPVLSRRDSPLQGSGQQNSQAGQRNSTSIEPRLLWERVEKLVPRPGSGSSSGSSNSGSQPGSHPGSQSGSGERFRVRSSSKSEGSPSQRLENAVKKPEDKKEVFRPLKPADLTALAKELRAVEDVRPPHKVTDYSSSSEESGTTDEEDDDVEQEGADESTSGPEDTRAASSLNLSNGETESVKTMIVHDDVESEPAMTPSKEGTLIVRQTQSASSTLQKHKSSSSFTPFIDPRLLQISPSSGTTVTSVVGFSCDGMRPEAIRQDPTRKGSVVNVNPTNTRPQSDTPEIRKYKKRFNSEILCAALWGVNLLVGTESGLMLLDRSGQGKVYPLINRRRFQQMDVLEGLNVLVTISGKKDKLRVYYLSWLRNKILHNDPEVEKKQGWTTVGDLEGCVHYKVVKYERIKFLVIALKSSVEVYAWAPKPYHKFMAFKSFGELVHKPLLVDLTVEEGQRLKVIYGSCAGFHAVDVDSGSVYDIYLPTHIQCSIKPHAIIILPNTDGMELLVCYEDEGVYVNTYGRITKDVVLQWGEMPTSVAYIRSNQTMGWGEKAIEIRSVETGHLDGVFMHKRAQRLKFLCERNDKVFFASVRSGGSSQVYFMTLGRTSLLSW

SMILES: CNC(=O)N1CC(NC(=O)c2cnc(N)c3cc(-c4cccc(F)c4)ccc23)C1
- CLhep predicted [1]: 0.762 L/h/kg

SMILES: Nc1ncc(C(=O)NC2CNC2)c2ccc(-c3cccc(F)c3)cc12
- CLhep predicted [1]: 0.642 L/h/kg

SMILES: NC(=O)c1cnc(N)c2cc(-c3cccc(F)c3)ccc12
- IC50 [2]: 0.018 µM
- CLhep predicted [1]: 2.4 L/h/kg

SMILES: Nc1ncnc2ccc(-c3cccc(F)c3)cc12
- CLhep predicted [1]: 2.85 L/h/kg

SMILES: CCC(=O)N1CC(NC(=O)c2cnc(N)c3nc(-c4cccc(F)c4)ccc23)C1
- IC50 [2]: 0.0035 µM
- CLhep predicted [3]: 1.68 L/h/kg
- IC50 (HUVEC): 0.079 µM
- CLhep predicted [4]: 0.3 L/h/kg

SMILES: Nc1ncc(C(=O)NC2CC(O)C2)c2ccc(-c3cccc(F)c3)cc12 (mixture of isomers)
- IC50 [2]: 0.041 µM
- CLhep predicted [1]: 0.894 L/h/kg
- Kp [5]: 0.02

SMILES: CNC(=O)N1CC(NC(=O)c2cnc(N)c3nc(-c4cccc(F)c4)ccc23)C1
- CLhep predicted [3]: 1.92 L/h/kg
- IC50 (HUVEC): 0.196 µM
- efflux ratio at 1 h, 10 µM [6]: 1.1
- CLhep predicted [4]: 0.54 L/h/kg
- Papp at 1 h, 10 µM [7]: 24 nm/s

SMILES: Nc1ncc(C(=O)NC2CN(C(=O)C3CC3)C2)c2ccc(-c3cccc(F)c3)nc12
- IC50 [2]: 0.0037 µM
- Cmax [8]: 4 µM
- AUC(0-inf) [9]: 5.3 µM·h
- clearance [10]: 0.45 L/h/kg
- Tmax [11]: 4 h
- Activity (Mus musculus [12]): Active
- bioavailability [13]: 47%
- fraction unbound [14]: 0.022
- Cmax [15]: 3.9 µM
- Tmax [16]: 1.7 h
- Vd (Canis familiaris [17]): 1.1 L/kg
- AUC (Canis familiaris [18]): 21 µM·h
- Vd (Mus musculus [19]): 1.6 L/kg
- clearance [20]: 1.14 L/h/kg
- AUC(0-inf) [21]: 12 µM·h
- half-life [22]: 1.8 h
- Cmax [23]: 1.2 µM
- CLhep predicted [3]: 0.78 L/h/kg
- half-life [24]: 3.4 h
- IC50 (HUVEC): 0.057 µM
- half-life [25]: 1.5 h
- Cmax [26]: 1.5 µM
- Cmax [27]: 1.4 µM
- Time (Mus musculus [28]): > 24 h
- Activity (Mus musculus [29]): Active
- bioavailability [30]: 40%
- Tmax [31]: 1 h
- Vd (Rattus norvegicus): 1.2 L/kg
- Cmax [32]: 2.7 µM
- efflux ratio at 1 h, 10 µM [6]: 2.3
- Drug uptake(free) (Brain): 0.008 µM
- F (Canis familiaris [33]): 37%
- CLhep predicted [4]: 0.42 L/h/kg
- Papp at 1 h, 10 µM [7]: 73 nm/s
- fraction unbound [34]: 0.056

SMILES: CC(=O)N1CC(NC(=O)c2cnc(N)c3cc(-c4cccc(F)c4)ccc23)C1
- IC50 [2]: 0.032 µM
- CLhep predicted [1]: 0.54 L/h/kg

SMILES: Nc1ncc(C(=O)NC2CC2)c2ccc(-c3cccc(F)c3)cc12
- CLhep predicted [1]: 1.68 L/h/kg
- IC50 [35]: 0.016 µM

SMILES: N#CCNC(=O)c1cnc(N)c2cc(-c3cccc(F)c3)ccc12
- IC50 [2]: 0.046 µM
- CLhep predicted [1]: 1.38 L/h/kg
- Kp [5]: 0.12

SMILES: Nc1ncc(C(=O)NC2CC2)c2ccc(-c3cccc(F)c3)nc12
- IC50 [2]: 0.0014 µM
- CLhep predicted [3]: 4.68 L/h/kg
- IC50 (HUVEC): 0.099 µM
- efflux ratio at 1 h, 10 µM [6]: 0.74
- CLhep predicted [4]: 0.96 L/h/kg
- Papp at 1 h, 10 µM [7]: 34 nm/s

SMILES: Nc1ncc(C(=O)N[C@H]2C[C@@H](O)C2)c2ccc(-c3cccc(F)c3)nc12
- IC50 [2]: 0.0037 µM
- CLhep predicted [3]: 3.66 L/h/kg
- IC50 (HUVEC): 0.215 µM
- efflux ratio at 1 h, 10 µM [6]: 0.83
- CLhep predicted [4]: 0.36 L/h/kg
- Papp at 1 h, 10 µM [7]: 101 nm/s

Reference: ChEMBL document CHEMBL3621153, “Structure-Based Design of GNE-495, a Potent and Selective MAP4K4 Inhibitor with Efficacy in Retinal Angiogenesis” (ACS Med Chem Lett, 2015)
